Source: ChEMBL document CHEMBL4765334, “Chemical profiling of HIV-1 capsid-targeting antiviral PF74” (Eur J Med Chem, 2020)

Assays:
[1] = system: Human immunodeficiency virus 1; experiment: Antiviral activity against HIV1 NL4-3 infected in human TZM-GFP cells assessed as number of GFP positive cells incubated for 48 hrs by imaging reader; assay type: functional, organism-based; settings: Human immunodeficiency virus 1, NL4-3, TZM
Summary of the method: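 TZM-GFP cells seeded 1 × 10^4/well and given increasing compound concentrations 24 h later; infected with HIV-1 NL4-3 (MOI = 1) after a further 24 h. Read-out after 48 h: GFP-positive cell counts (LTR-driven) versus DMSO controls. EC50 fitted as log(inhibitor) vs normalized response, variable slope, per experiment and averaged; mean ± SD, duplicates, at least two independent experiments.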

TZM = experiment: Cytotoxicity against human TZM-GFP cells incubated for 72 hrs by XTT assay; assay type: cell-based; settings: tzm, 72 h
Summary of the method: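 TZM-GFP cells seeded at 1 × 10^4 per well and exposed continuously to increasing compound concentrations for 72 h. Viable cell number read by XTT proliferation kit. CC50 fitted as log(inhibitor) vs normalized response, variable slope, per independent assay and averaged. Run in duplicate, at least two independent experiments, reported as mean ± standard deviation.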

[2] = system: Human immunodeficiency virus 1; experiment: Binding affinity to covalently-crosslinked hexameric HIV1 capsid protein A14C/E45C/W184A/M185A mutant expressed in Escherichia coli BL21(DE3)RIL assessed as change in melting temperature at 20 uM incubated for 30 mins by thermal shift dye based fluorescence analysis
Summary of the method: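 Thermal shift: 15 μM CA121 in 50 mM sodium phosphate pH 8.0 with Sypro Orange and compound at 20 μM final or DMSO control. Heated 25 to 95 °C at 0.2 °C/10 s; fluorescence Ex 475–500, Em 520–590 nm. ΔTm = Tm(compound) − T0(DMSO) for CA hexamer melting.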

[3] = Stability of the compound in human plasma assessed as half life incubated for 3 hrs by LC-MS/MS analysis; assay type: ADME, cell-free
[4] = Stability of the compound in mouse plasma assessed as half life incubated for 3 hrs by LC-MS/MS analysis; assay type: ADME, cell-free
[5] = Metabolic stability at phase 1 in human liver microsomes assessed as half life at 1 uM by LC-MS/MS analysis; assay type: ADME, Microsome
[6] = Metabolic stability at phase 1 in mouse liver microsomes assessed as half life at 1 uM by LC-MS/MS analysis; assay type: ADME, Microsome; settings: for t1/2: microsomes, 1 µM; for half-life at 1 µM: liver microsomes

SMILES | EC50 [1] [µM] | CC50 (TZM) [µM] | ΔTm [2] [°C] | t1/2 [3] [min] | t1/2 [4] [min] | t1/2 [5] [min] | t1/2 [6] [min] | half-life at 1 µM [6] [min]
COc1ccc(N(C)C(=O)[C@H](Cc2ccccc2)NC(=O)Cc2c[nH]c3ccccc23)cc1 | 0.23 | > 100 | 6.2 | > 360 | > 360 | 1.6 | 0.6 | –
Cc1[nH]c2ccccc2c1CC(=O)N[C@@H](Cc1ccccc1)C(=O)N(C)c1ccccc1 | 0.61 | – | 7.4 | > 360 | – | – | – | 0.6
CCn1cc(CC(=O)N[C@@H](Cc2ccccc2)C(=O)N(C)c2ccc(F)cc2)c2ccccc21 | 0.27 | 18 | 7.1 | > 360 | > 360 | 1.3 | – | 0.5
Cc1[nH]c2ccccc2c1CC(=O)N[C@@H](Cc1ccccc1)C(=O)N(C)c1ccc(F)cc1 | 0.67 | > 50 | 7 | > 360 | > 360 | 1 | – | 0.5
CCn1c(C)c(CC(=O)N[C@@H](Cc2ccccc2)C(=O)N(C)c2ccc(F)cc2)c2ccccc21 | 0.22 | 19 | 10.7 | > 360 | > 360 | 1 | – | 0.5
CN(C(=O)[C@H](Cc1ccccc1)NC(=O)Cc1c[nH]c2ccccc12)c1ccc(Cl)nc1 | 0.26 | – | 4.9 | > 360 | > 360 | 2.1 | 0.7 | –
Cc1ccc(N(C)C(=O)[C@H](Cc2ccccc2)NC(=O)Cc2c[nH]c3ccccc23)cc1 | 0.28 | 66 | 6.6 | > 360 | > 360 | 1.5 | 0.6 | –
Cc1c(CC(=O)N[C@@H](Cc2ccccc2)C(=O)N(C)c2ccccc2)c2ccccc2n1C(C)C | 0.28 | 16 | 7.8 | > 360 | > 360 | 0.6 | – | 0.5
CN(C(=O)[C@H](Cc1ccccc1)NC(=O)Cc1c[nH]c2ccccc12)c1cc(F)cc(F)c1 | 2.5 | < 50 | 2.3 | > 360 | > 360 | 0.9 | 0.6 | –
COc1ccc(N(C)C(=O)[C@H](Cc2ccccc2)NC(=O)Cc2c(C)[nH]c3ccccc23)cc1 | 0.63 | > 100 | 8.4 | > 360 | > 360 | 1 | 0.7 | –
Cc1ccc(N(C)C(=O)[C@H](Cc2ccccc2)NC(=O)Cc2c(C)n(C(C)C)c3ccccc23)cc1 | 0.63 | 10 | 8.4 | – | – | – | – | –
Cc1ccc(N(C)C(=O)[C@H](Cc2ccccc2)NC(=O)Cc2c(C)[nH]c3ccccc23)cc1 | 0.31 | 72 | 9.1 | > 360 | > 360 | 0.9 | – | 0.5
Cc1[nH]c2ccccc2c1CC(=O)N[C@@H](Cc1ccccc1)C(=O)Nc1ccc(C#N)cc1 | > 20 | > 100 | -0.6 | – | – | – | – | –
Cc1[nH]c2ccccc2c1CC(=O)N[C@@H](Cc1ccccc1)C(=O)N(C)c1cccc(F)c1 | 0.69 | > 50 | 6.2 | – | – | – | – | –
CCN(C(=O)[C@H](Cc1ccccc1)NC(=O)Cc1cn(C(C)C)c2ccccc12)c1ccccc1 | 0.87 | 15 | 5.7 | – | – | – | – | –
CCn1cc(CC(=O)N[C@@H](Cc2ccccc2)C(=O)N(C)c2ccccc2)c2ccccc21 | 0.31 | 23 | 6.7 | > 360 | > 360 | 0.9 | – | 0.5
CCn1cc(CC(=O)N[C@@H](Cc2ccccc2)C(=O)N(C)c2ccc(Cl)cc2)c2ccccc21 | 0.25 | 16 | 8.6 | – | – | – | – | –
CC(C)n1cc(CC(=O)N[C@@H](Cc2ccccc2)C(=O)N(C)c2ccccc2)c2ccccc21 | 0.33 | 21 | 6 | > 360 | > 360 | 0.9 | – | 0.5
Cc1[nH]c2ccccc2c1CC(=O)N[C@@H](Cc1ccccc1)C(=O)Nc1ccc2ncsc2c1 | 10 | 49 | 1.4 | – | – | – | – | –
CC(C)n1cc(CC(=O)N[C@@H](Cc2ccccc2)C(=O)N(C)c2ccc(F)cc2)c2ccccc21 | 0.37 | 18 | 6.5 | > 360 | > 360 | 0.9 | – | 0.5

SMILES | EC50 [1] [µM] | CC50 (TZM) [µM] | ΔTm [2] [°C] | t1/2 [3] [min] | t1/2 [4] [min] | t1/2 [5] [min] | t1/2 [6] [min] | half-life at 1 µM [6] [min]
Cc1[nH]c2ccccc2c1CC(=O)N[C@@H](Cc1ccccc1)C(=O)N(C)c1cccc(C(F)(F)F)c1 | 0.58 | 18 | 5.4 | – | – | – | – | –
Cc1[nH]c2ccccc2c1CC(=O)N[C@@H](Cc1ccccc1)C(=O)Nc1cccnn1 | > 20 | > 100 | 0 | – | – | – | – | –
Cc1cc(NC(=O)[C@H](Cc2ccccc2)NC(=O)Cc2c(C)[nH]c3ccccc23)n[nH]1 | > 20 | > 100 | 0 | – | – | – | – | –
CCN(C(=O)[C@H](Cc1ccccc1)NC(=O)Cc1c(C)[nH]c2ccccc12)c1ccccc1 | 0.25 | 82 | 8.5 | > 360 | > 360 | 0.9 | – | 0.5
CN(C(=O)[C@H](Cc1ccccc1)NC(=O)Cc1c[nH]c2ccccc12)c1ccc(F)cc1 | 1.8 | > 100 | 3.3 | > 360 | > 360 | 1.3 | – | 0.5
CCN(C(=O)[C@H](Cc1ccccc1)NC(=O)Cc1c[nH]c2ccccc12)c1ccccc1 | 0.44 | 70 | 6.4 | – | – | – | – | –
O=C(Cc1c[nH]c2ccccc12)N[C@@H](Cc1ccccc1)C(=O)NC(c1ccccc1)c1ccccc1 | > 20 | > 100 | -1.6 | – | – | – | – | –
O=C(Cc1c[nH]c2ccccc12)N[C@@H](Cc1ccccc1)C(=O)Nc1cccc(-c2nnn[nH]2)c1 | > 20 | > 100 | -0.7 | – | – | – | – | –
CCn1c(C)c(CC(=O)N[C@@H](Cc2ccccc2)C(=O)N(C)c2ccc(C)cc2)c2ccccc21 | 0.23 | 18 | 11 | – | – | – | – | –
Cc1c(CC(=O)N[C@@H](Cc2ccccc2)C(=O)N(C)c2cccc(F)c2)c2ccccc2n1C(C)C | 0.29 | 17 | 7 | – | – | – | – | –
CC(C)n1cc(CC(=O)N[C@@H](Cc2ccccc2)C(=O)N(C)c2cccc(F)c2)c2ccccc21 | 0.32 | 12 | 5.8 | – | – | – | – | –
CN(C(=O)[C@H](NC(=O)Cc1c[nH]c2ccccc12)c1ccccc1)c1ccccc1 | > 20 | > 50 | 1.5 | – | – | – | – | –
CN(C(=O)[C@H](Cc1ccccc1)NC(=O)Cc1c[nH]c2ccccc12)c1ccc(Cl)cc1 | 0.45 | < 50 | 4.6 | – | – | – | – | –
Cc1cc(NC(=O)[C@H](Cc2ccccc2)NC(=O)Cc2c[nH]c3ccccc23)n[nH]1 | > 20 | > 100 | 0 | – | – | – | – | –
CCn1cc(CC(=O)N[C@@H](Cc2ccccc2)C(=O)N(C)c2cccc(Cl)c2)c2ccccc21 | 2 | 20 | 5.8 | – | – | – | – | –
Cc1c(CC(=O)N[C@@H](Cc2ccccc2)C(=O)N(C)c2ccc(F)cc2)c2ccccc2n1C(C)C | 0.32 | 20 | 7.5 | > 360 | > 360 | 0.6 | – | 0.5
O=C(Cc1c[nH]c2ccccc12)N[C@@H](Cc1ccccc1)C(=O)Nc1nc2ccccc2[nH]1 | > 20 | 44 | -0.6 | – | – | – | – | –
Cc1[nH]c2ccccc2c1CC(=O)N[C@@H](Cc1ccccc1)C(=O)NC12CC3CC(CC(C3)C1)C2 | > 20 | > 100 | -0.8 | – | – | – | – | –
CCn1c(C)c(CC(=O)N[C@@H](Cc2ccccc2)C(=O)N(C)c2ccc(Cl)cc2)c2ccccc21 | 0.24 | 27 | 11.9 | – | – | – | – | –
CCn1c(C)c(CC(=O)N[C@@H](Cc2ccccc2)C(=O)N(C)c2ccccc2)c2ccccc21 | 0.28 | 21 | 10.8 | > 360 | > 360 | 1 | – | 0.5
